# In ChEMBL document CHEMBL1287652, “QSAR modeling, synthesis and bioassay of diverse leukemia RPMI-8226 cell line active agents” (2010):
# Assay: Antitumor activity against human […] cells at 10 uM after 48 hrs by sulforhodamine B assay relative to control
# Type: functional
# In short: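 NCI panel lines were grown in RPMI-1640 with 5% FBS and 2 mM L-glutamine and seeded at 5000–40,000 cells/well according to doubling time. After 24 h at 37 °C, 5% CO2, one dose from a DMSO stock was added for 48 h. Cells were TCA-fixed (10% final adherent, 16% suspension), SRB-stained and read at 515 nm. Percent growth is relative to untreated control.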
row,Compound,inhibition at 10 µM [%]
1,O=C(Nc1ccc(Cl)c(Cl)c1)Nc1ccccc1SCCCSc1ccccc1NC(=O)Nc1ccc(Cl)c(Cl)c1,108
2,COc1ccc(Nc2nc(-c3ccccc3)cc(-c3ccc(Cl)cc3)c2C(=O)Nc2ccccc2)cc1,30
3,Cc1ccc(NC(=O)c2c(-c3ccc(Cl)cc3)cc(-c3ccccc3)nc2N2CCOCC2)cc1,39
4,CN1C/C(=C\c2ccc(Cl)cc2)C(=O)[C@@]2(C1)[C@H](c1ccc(Cl)cc1)CN(C)[C@]21C(=O)N(C)c2ccccc21,62
5,CN1C/C(=C\c2cccs2)C(=O)[C@@]2(C1)[C@H](c1cccs1)CN(C)[C@]21C(=O)N(C)c2ccccc21,89.4
6,[3H]N1C(=O)[C@@]2(c3ccccc31)N(C)C[C@@H](c1ccc(OC)cc1)[C@@]21Cc2ccccc2C1=O,33.2
7,O=C(Nc1ccccc1)c1c(-c2ccc(Cl)cc2)cc(-c2ccccc2)nc1N1CCCCC1,13
8,O=C(Nc1ccc(Cl)cc1)/C(=C/c1ccccc1OCCOc1ccccc1/C=C(\NC(=O)c1ccccc1)C(=O)Nc1ccc(Cl)cc1)NC(=O)c1ccccc1,6.03
9,O=C1c2ccccc2SCC[C@@]12[C@H](c1ccc(Cl)cc1)C(c1ccccc1)=NN2c1cccc(Cl)c1,33.2
10,O=C(N/C(=C\c1ccccc1OCCOc1ccccc1/C=C(\NC(=O)c1ccccc1)C(=O)N1CCCCC1)C(=O)N1CCCCC1)c1ccccc1,18.3
11,Nc1nc(-c2ccccc2)cc(-c2ccc(Cl)cc2)c1C(=O)Nc1ccccc1,46
12,O=C(N/C(=C\c1ccccc1OCCOc1ccccc1/C=C(\NC(=O)c1ccccc1)C(=O)N1CCOCC1)C(=O)N1CCOCC1)c1ccccc1,9.15
13,O=C(Nc1ccccc1)c1c(-c2ccc(Cl)cc2)cc(-c2ccccc2)nc1Nc1ccccc1,15
14,[3H]N1C(=O)[C@@]2(c3ccccc31)N(C)C[C@@H](c1cccs1)[C@@]21Cc2ccccc2C1=O,10.9
15,[3H]N1C(=O)[C@@]2(c3ccccc31)N(C)C[C@@H](c1ccc(Cl)cc1)[C@@]21Cc2ccccc2C1=O,63.4
16,CCn1c(S)n[n+]2c(N)c(C#N)c(-c3ccc(N4CCOCC4)cc3)c(C#N)c12,24.9
17,Cn1c(S)n[n+]2c(N)c(C#N)c(-c3ccc(N4CCOCC4)cc3)c(C#N)c12,11.9

row,Compound,inhibition at 10 µM [%]
1,O=C(Nc1ccccc1)c1c(-c2ccc(Cl)cc2)cc(-c2ccccc2)nc1N1CCOCC1,51
2,Cc1ccc(NC(=O)c2c(-c3ccc(Cl)cc3)cc(-c3ccccc3)nc2Nc2ccc(Cl)cc2)cc1,58
3,[3H]C([3H])([3H])N1C(=O)[C@@]2(c3ccccc31)N(C)C[C@@H](c1cccs1)[C@@]21Cc2ccccc2C1=O,12.1
4,COc1ccc(/C=C2\CN(C)C[C@]3(C2=O)[C@H](c2ccc(OC)cc2)CN(C)[C@]32C(=O)Nc3ccccc32)cc1,79.3
5,CN1CCN(C(=O)/C(=C/c2ccccc2OCCOc2ccccc2/C=C(\NC(=O)c2ccccc2)C(=O)N2CCN(C)CC2)NC(=O)c2ccccc2)CC1,14.7
6,O=C1c2ccccc2SCC[C@@]12[C@H](c1cccs1)C(c1ccccc1)=NN2c1cccc(Cl)c1,29.8
7,COc1nc(-c2cccs2)cc2c1c(=O)oc1ccccc12,9.11
8,[3H]C([3H])([3H])N1C(=O)[C@@]2(c3ccccc31)N(C)C[C@@H](c1ccc(OC)cc1)[C@@]21Cc2ccccc2C1=O,82.3
9,Cc1ccc(NC(=O)c2c(-c3ccc(Cl)cc3)cc(-c3ccccc3)nc2N)cc1,71
10,COc1ccc([C@@H]2C(c3ccccc3)=NN(c3cccc(Cl)c3)[C@]23CCSc2ccccc2C3=O)cc1,34.3
11,[3H]C([3H])([3H])N1C(=O)[C@@]2(c3ccccc31)N(C)C[C@@H](c1ccc(Cl)cc1)[C@@]21Cc2ccccc2C1=O,86.6
12,Cc1ccc(NC(=O)c2c(-c3ccc(Cl)cc3)cc(-c3ccccc3)nc2N2CCCCC2)cc1,24
13,COc1ccc(Nc2nc(-c3ccccc3)cc(-c3ccc(Cl)cc3)c2C(=O)Nc2ccc(C)cc2)cc1,79
14,CN1C/C(=C\c2ccc(Cl)cc2)C(=O)[C@@]2(C1)[C@H](c1ccc(Cl)cc1)CN(C)[C@]21C(=O)Nc2ccccc21,61.5
15,COc1ccc(-c2c3c([nH]c(=S)c2C#N)-c2ccccc2SCC3)cc1,0.96
16,O=C(Nc1ccccc1)c1c(-c2ccc(Cl)cc2)cc(-c2ccccc2)nc1Nc1ccc(Cl)cc1,53
